In the library only some 1.6% were active in any assay of this set; here they are far more common.
Lipid droplet = hepatic lipid droplet formation modulation; 240,000 tested, 0.4% active; inhibition, % at 6.5 µM; AML12 mouse hepatocytes, oleate lipid droplets, BODIPY imaging;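 active = lipid droplet intensity inhibited by at least 50%, with more than 500 cells counted; inconclusive = wells with under 300 cells, treated as cytotoxic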
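Assay system: AML12 mouse liver cells | Compound dosing: One dose, 6.5 µM compound | Read-out basis: Droplet intensity reduction, % inhibition | Measured by: Fluorescence imaging, 20x objective, two fields per well | Schedule: Overnight treatment with compound plus oleate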
TLR9-MyD88 block = TLR9-MyD88 interaction inhibition. Q9NR96+Q99836. CHO BLA complementation TLR9-MyD88, CCF4 FRET ratio. inhibition, % at 4.98 µM. 340,000 tested, 0.21% active. AID 504734;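 active = inhibition above the mean over all tested compounds plus 3 SD, cut at about 21% in these data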
NOD2 RIPK2 PPI = NOD2-RIPK2 protein interaction inhibition | O43353 | 360,000 tested, 0.38% active | inhibition, % at 4.98 µM | CHO BLA complementation NOD2-RIPK2, CCF4 ratio | AID 624267; in the data active = inhibition above about 21%
SR-BI uptake up = enhances SR-BI lipid uptake from DiI-HDL. CHO ldlA[mSR-BI] cells, DiI-HDL uptake fluorescence, 3 h; 100 = double the neutral-control signal. activation, % at 12.5 µM. 320,000 tested, 0.096% active. AID 504775;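 active = mean replicate activation of at least 60% and every replicate at or above 60%; inconclusive = mean or all-replicate condition met, but not both; inactive = mean below 60% and not all replicates reaching 60%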
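system = CHO ldlA[mSR-BI] cells, LDL receptor-null, SR-BI overexpressing | medium = Ham's F12 with 0.5% BSA, HEPES 25 mM, pH 7.4 | probe or stimulus = DiI-HDL 10 µg/mL | compound dosing = single-point compound dose | incubation = compound exposure 3 h, 37 °C | technique = DiI fluorescence, bottom read | read-out = cell-associated DiI fluorescence as measure of HDL uptake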
TLR4 MyD88 comp = blocks binding of human TLR4 to MyD88; HeLa CL3-4 TLR4/MyD88 BLA complementation, FRET ratio; inhibition, % at 8.4 µM; 200,000 tested, 0.18% active; AID 861; in the data active = inhibition above about 25%
SR-BI DiI inh = blocks mouse SR-BI lipid uptake from DiI-HDL. Q61009. AID 488896. ldlA[mSR-BI] CHO cells, DiI-HDL uptake fluorescence, 3 h. 320,000 tested, 0.96% active. inhibition, % at 12.5 µM;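 active = mean replicate inhibition of at least 70% and a set share of replicates each scoring 70 or more; inconclusive = meets just one of the two criteria; inactive = fails both criteria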
Target sequence (Q61009 whole entry, looked up): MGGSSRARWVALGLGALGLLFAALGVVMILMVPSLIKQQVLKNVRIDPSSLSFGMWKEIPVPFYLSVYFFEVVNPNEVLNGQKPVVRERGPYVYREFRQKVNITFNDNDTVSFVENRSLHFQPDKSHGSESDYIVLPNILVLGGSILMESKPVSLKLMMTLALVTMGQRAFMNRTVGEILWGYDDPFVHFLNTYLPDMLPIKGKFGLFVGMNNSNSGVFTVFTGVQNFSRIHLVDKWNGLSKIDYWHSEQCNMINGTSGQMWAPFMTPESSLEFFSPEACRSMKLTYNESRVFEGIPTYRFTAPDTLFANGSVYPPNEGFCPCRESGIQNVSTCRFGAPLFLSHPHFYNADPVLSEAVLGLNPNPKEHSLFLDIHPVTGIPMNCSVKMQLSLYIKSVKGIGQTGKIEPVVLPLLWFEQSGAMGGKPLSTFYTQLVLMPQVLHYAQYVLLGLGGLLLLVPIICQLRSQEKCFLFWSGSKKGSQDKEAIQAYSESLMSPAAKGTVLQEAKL
DiI quench = DiI fluorescence quenching in cell-free counter-screen; AC50, µM (highest dose often 35 µM); 470 tested, 20% active; cell-free DiI-HDL fluorescence quenching, 30 min; shares compounds with SR-BI DiI inh;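 active = quenching, a falling signal, with AC50 below a set limit tied to the top valid dose, actives reach about 32 µM in these data; inconclusive = no clear call, values can overlap the other calls; inactive = rising signal, and the rest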
Large screens that a line does not name were inactive (follow-up assays come after a bar, where shown).

CCOc1cc(/C=N/NC(=O)c2cc(-c3cccc(OC)c3)nc3ccccc23)ccc1O	none (no result: Lipid droplet, TLR9-MyD88 block, SR-BI uptake up, TLR4 MyD88 comp, SR-BI DiI inh)
CCN(C(=O)COC(=O)c1c(C)c(-c2ccccc2)nc2ccccc12)C1CCS(=O)(=O)C1 (stereo unspecified)	SR-BI DiI inh 75 (no result: TLR4 MyD88 comp) | DiI quench inactive
CN(C)c1cccc2c(C=C(C#N)C#N)ccc(N(C)C)c12	none
N#Cc1ccc(C(=O)N2CCC3CC2c2cc(-c4ccc(F)cc4)ccc23)cc1 (stereo unspecified)	none (no result: Lipid droplet, TLR4 MyD88 comp) | DiI quench inactive
Cn1cccc1C(=O)NC(=O)COC(=O)c1cc([N+](=O)[O-])ccc1Cl	none
Cc1cccc(C(=O)c2c(N)sc3c2CCCC3)c1	none
O=C1C2C3C=CC(C3)C2C(=O)N1c1cccc(N2C(=O)C3C4C=CC(C4)C3C2=O)n1 (stereo unspecified)	none | DiI quench inactive
N#CCCN(C(=O)COC(=O)CCc1c[nH]c2ccccc12)c1ccccc1	none (no result: Lipid droplet, TLR4 MyD88 comp) | DiI quench inactive
CCNC(=O)c1c(NC(=O)c2cc(-c3cc(C)cc(C)c3O)n[nH]2)sc2c1CCCC2	SR-BI DiI inh inconclusive (no result: Lipid droplet, TLR4 MyD88 comp) | DiI quench inactive
CCc1cc(=O)oc2cc(C)cc(OCC(=O)NC3CC3)c12	none (no result: TLR4 MyD88 comp)
Cc1ccc(CNC(=O)c2cccc3c2C(=O)c2ccc(N4CCOCC4)cc2S3(=O)=O)cc1	none (no result: Lipid droplet, TLR4 MyD88 comp)
CCOC(=O)c1c(C)[nH]c(C(=O)NCCc2ccc(OC)c(OC)c2)c1C	none (no result: TLR4 MyD88 comp)
CCC1=NN(C(=O)c2ccc(Br)cc2)C(O)(c2ccc(C)cc2)C1 (stereo unspecified)	none
CCC1CN(C(=O)N2CCC(C(=O)NCc3ccccc3OC)CC2)c2cc(C)ccc2O1 (stereo unspecified)	SR-BI DiI inh 81 (no result: TLR4 MyD88 comp) | DiI quench inactive
CCCN1CCC(=NNc2ccc(C(=O)O)cc2)CC1	none
Cc1cccc(Nc2ccccc2C(=O)OCC(=O)N(C)C2CCS(=O)(=O)C2)c1C (stereo unspecified)	SR-BI DiI inh 73 (no result: Lipid droplet) | DiI quench inactive
COc1ccc(CNC(=O)C(c2ccc(C)cc2)N(Cc2cccs2)C(=O)c2ccc3c(c2)OCCO3)cc1 (stereo unspecified)	none (no result: Lipid droplet) | DiI quench inactive
COc1ccc(CN2CCN(C(=O)c3ccc(S(=O)(=O)NCc4ccco4)cc3)CC2)cc1	SR-BI DiI inh 93 (no result: Lipid droplet, TLR4 MyD88 comp) | DiI quench inactive
Cc1ccc2nc3c(c(C(=O)OCC(=O)N(C)C4CCS(=O)(=O)C4)c2c1)CCCC3 (stereo unspecified)	SR-BI DiI inh 74 | DiI quench inactive
O=C(c1ccc(S(=O)(=O)NCc2ccco2)cc1)N1CCN(Cc2ccccc2)CC1	none | DiI quench inactive
COc1ccccc1NC(=O)CN1CCN(CC(=O)Nc2ccc(OCc3ccccc3)cc2)CC1	none (no result: Lipid droplet) | DiI quench inactive
Cc1cccc(N2C(=O)Cc3ccccc3C2=O)c1	none (no result: SR-BI uptake up, TLR4 MyD88 comp, SR-BI DiI inh)
O=C(c1ccc(S(=O)(=O)NCc2ccco2)cc1)N1CCN(Cc2ccccc2F)CC1	none (no result: Lipid droplet, TLR4 MyD88 comp) | DiI quench inactive
COc1cccc(/C=N/NC(=O)c2cccc([N+](=O)[O-])c2)c1OS(=O)(=O)c1ccccc1	none (no result: Lipid droplet)
CCC[C@H]1COCCS(=O)(=O)N1Cc1ccc(Br)cc1	none (no result: TLR9-MyD88 block, NOD2 RIPK2 PPI, SR-BI uptake up, TLR4 MyD88 comp, SR-BI DiI inh)
CC(Sc1nc2cc([N+](=O)[O-])ccc2n1-c1ccc(F)cc1)C(=O)NCc1ccc2c(c1)OCO2 (stereo unspecified)	SR-BI DiI inh 82 | DiI quench inactive
Cc1ccc(CNC(=O)CCS(=O)(=O)Cc2ccc(C)cc2)cc1	none (no result: TLR4 MyD88 comp)
COc1ccccc1NC(=O)CN1CCN(CC(=O)Nc2ccc(C)c(F)c2)CC1	SR-BI DiI inh 104 (no result: TLR4 MyD88 comp) | DiI quench inactive
